Laboratory results as given in ChEMBL document CHEMBL1121845, “Synthesis and antitumor activity of cysteinyl-3,4-dihydroxyphenylalanines and related compounds” (1981).

Columns and labels:
[1] = tested on: YT-NU; experiment: Growth inhibition of YT-nu cell lines at 1.0 mM concentration; assay type: functional; settings: Homo sapiens
In short: (§1)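 YT-nu (human neuroblastoma) or Don-6 (Chinese hamster fibroblast) cells in McCoy's 5A with 15% FCS, attached 24 h. Washed, then exposed 1 h at 37 °C to drug at 1 or 0.1 mM in Hanks' BSS. Grown 48 h more in medium, trypsinized and Coulter-counted. % growth inhibition relative to parallel drug-free controls.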

[2] = tested on: Don; experiment: Growth inhibition of Don-6 cell lines at 1.0 mM concentration; assay type: functional; settings: Cricetulus griseus; in short: as §1
[3] = tested on: YT-nu neuroblastoma (Homo sapiens); experiment: Compound was tested for growth inhibition of YT-nu cell lines at 0.1 mM concentration
[4] = tested on: Don-6 fibroblast (Cricetulus griseus); experiment: Compound was tested for growth inhibition of Don-6 cell lines at 0.1 mM concentration
[5] = tested on: Mus musculus; experiment: Compound was tested for antitumor activity against the L1210 leukemia in mice at dose of 500(mg/kg)/day intraperitoneally per day; assay type: functional
In short: (§2)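 L1210 leukemia: young C57BL/6 × DBA/2 F1 male mice, about 20 g, 10 per group, inoculated ip with 1 × 10^6 leukemia cells on day 0. Drug given in 0.9% NaCl ip once daily for 7 days starting day 1. Read-out is %T/C = median survival time of treated/control × 100; weight change averaged between days 1 and 5.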

[6] = tested on: Mus musculus; experiment: Compound was tested for antitumor activity against the B-16 melanoma in mice at dose of 500(mg/kg)/day intraperitoneally per day; assay type: functional
In short: as §2, with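 “B-16 melanoma: young” for “L1210 leukemia: young”, “with 5” for “with 1”, “10^6 melanoma” for “10^6 leukemia”, “for 12” for “for 7”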

[7] = tested on: Mus musculus; experiment: Compound was tested for antitumor activity against the L1210 leukemia in mice at dose of 1000 mg/kg/day intraperitoneally per day; assay type: functional; settings: route intraperitoneal
[8] = tested on: Mus musculus; experiment: Compound was tested for antitumor activity against the B-16 melanoma in mice at dose of 1000 mg/kg/day intraperitoneally per day; assay type: functional; settings: route intraperitoneal
[9] = tested on: Mus musculus; experiment: Compound was tested for antitumor activity against the L1210 leukemia in mice at dose of 500 mg/kg intraperitoneally per day; assay type: functional; settings: route intraperitoneal; in short: as §2
[10] = tested on: Mus musculus; experiment: Compound was tested for antitumor activity against the B-16 melanoma in mice at dose of 800(mg/kg)/day intraperitoneally per day; assay type: functional
In short: as §2, with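 “B-16 melanoma: young” for “L1210 leukemia: young”, “with 5” for “with 1”, “10^6 melanoma” for “10^6 leukemia”, “for 12” for “for 7”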

[11] = tested on: Don; experiment: Compound was tested for growth inhibition of Don-6 cell lines at 0.1 mM concentration; assay type: functional; settings: Cricetulus griseus; in short: as §1
[12] = tested on: YT-NU; experiment: Compound was tested for growth inhibition of YT-nu cell lines at 0.1 mM concentration; assay type: functional; settings: Homo sapiens; in short: as §1
[13] = tested on: Mus musculus; experiment: Compound was tested for antitumor activity against the L1210 leukemia in mice at dose of 800(mg/kg)/day intraperitoneally per day; assay type: functional; in short: as §2
[14] = tested on: Mus musculus; experiment: Compound was tested for antitumor activity against the L1210 leukemia in mice at dose of 400(mg/kg)/day intraperitoneally per day; assay type: functional; in short: as §2
[15] = tested on: Mus musculus; experiment: Compound was tested for antitumor activity against the B-16 melanoma in mice at dose of 400(mg/kg)/day intraperitoneally per day; assay type: functional
In short: as §2, with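 “B-16 melanoma: young” for “L1210 leukemia: young”, “with 5” for “with 1”, “10^6 melanoma” for “10^6 leukemia”, “for 12” for “for 7”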

[16] = tested on: Mus musculus; experiment: Compound was tested for antitumor activity against the L1210 leukemia in mice at dose of 100(mg/kg)/day intraperitoneally per day; assay type: functional
In short: (§3)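 Male C57BL/6 × DBA/2 F1 mice, about 20 g, 10 per group, inoculated ip with 1 × 10^6 L1210 cells on day 0. From day 1, drug in 0.9% NaCl given ip once daily for 7 days. Weight change recorded between days 1 and 5. Activity expressed as %T/C = median survival time of treated over control × 100.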

[17] = tested on: Mus musculus; experiment: Compound was tested for antitumor activity against the B-16 melanoma in mice at dose of 300(mg/kg)/day intraperitoneally per day; assay type: functional
In short: as §2, with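 “B-16 melanoma: young” for “L1210 leukemia: young”, “with 5” for “with 1”, “10^6 melanoma” for “10^6 leukemia”, “for 12” for “for 7”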

[18] = tested on: Mus musculus; experiment: Compound was tested for antitumor activity against the L1210 leukemia in mice at dose of 300(mg/kg)/day intraperitoneally per day; assay type: functional; in short: as §2
[19] = tested on: Mus musculus; experiment: Compound was tested for antitumor activity against the B-16 melanoma in mice at dose of 100(mg/kg)/day intraperitoneally per day; assay type: functional
In short: as §2, with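 “B-16 melanoma: young” for “L1210 leukemia: young”, “with 5” for “with 1”, “10^6 melanoma” for “10^6 leukemia”, “for 12” for “for 7”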

[20] = tested on: Mus musculus; experiment: Compound was tested for antitumor activity against the L1210 leukemia in mice at dose of 250 mg/kg intraperitoneally per day; assay type: functional; settings: route intraperitoneal; in short: as §2
[21] = tested on: Mus musculus; experiment: Compound was tested for antitumor activity against the L1210 leukemia in mice at dose of 150(mg/kg)/day intraperitoneally per day; assay type: functional; in short: as §3

Work on `NC(CSc1ccccc1O)C(=O)O` (centres undefined) yielded an inhibition at 1000 µM [1] of 51% and an inhibition at 1000 µM [2] of 5%.

For `Cc1ccc(O)c(O)c1`, the inhibition at 100 µM [3] was 48%, the inhibition at 1000 µM [1] was 93% and the inhibition at 100 µM [4] was 33%. For the same molecule, the inhibition at 1000 µM [2] was 76%.

`NC(CSc1cc(CC(N)C(=O)O)cc(O)c1O)C(=O)O` (centres undefined) showed a T/C [5] of 131%, a T/C [6] of 108% and a Weight change [6] of 2.6 g. For the same molecule, the T/C [7] was 150%, the Weight change [7] was 1.7 g and the inhibition at 1000 µM [1] was 59%. It also gave a T/C [8] of 127%, a Weight change [8] of 2.1 g and a Weight change [9] of 1.7 g. The inhibition at 1000 µM [2] was 11%.

With `NC(CSc1nc(CC(N)C(=O)O)c[nH]1)C(=O)O` (centres undefined) the inhibition at 1000 µM [1] was 7% and the inhibition at 1000 µM [2] was 0%.

`NC(CSc1cc(O)c(O)cc1CC(N)C(=O)O)C(=O)O` (centres undefined) was tested, and the inhibition at 1000 µM [1] was 61% and the inhibition at 1000 µM [2] was 41%.

Work on `Cc1cc(O)c(O)c(SCC(N)C(=O)O)c1` (centres undefined) yielded a T/C [10] of 126%, a Weight change [10] of -0.4 g and an inhibition at 100 µM [11] of 25%. The inhibition at 1000 µM [1] was 84%, the inhibition at 100 µM [12] was 44% and the T/C [13] was 143%. It also gave a Weight change [13] of 0.5 g, a T/C [14] of 143% and a Weight change [14] of 1.6 g. The T/C [15] was 100%, the Weight change [15] was 0.7 g and the inhibition at 1000 µM [2] was 82%.

Molecule `NC(CSc1ccc(SCC(N)C(=O)O)c(O)c1O)C(=O)O` (centres undefined) has an inhibition at 1000 µM [1] of 40% and an inhibition at 1000 µM [2] of 30%.

Work on `NC(CSc1ccc(O)c(O)c1)C(=O)O` (centres undefined) yielded a T/C [5] of 150%, a Weight change [5] of -1 g and a T/C [16] of 113%. The Weight change [16] was 1.4 g, the T/C [17] was 114% and the Weight change [17] was -1.3 g. It also gave a T/C [6] of 95%, a Weight change [6] of -1.5 g and an inhibition at 100 µM [11] of 69%. The T/C [18] was 138%, the Weight change [18] was 0.5 g and the T/C [19] was 109%. The Weight change [19] was 1.8 g, the inhibition at 1000 µM [1] was 76% and the inhibition at 100 µM [12] was 71%. It also gave an inhibition at 1000 µM [2] of 81%.

`NC(CSc1c(CC(N)C(=O)O)ccc(O)c1O)C(=O)O` (centres undefined) was tested, and the inhibition at 1000 µM [1] was 35% and the inhibition at 1000 µM [2] was 0%.

Work on `NC(CSc1ccc(O)cc1)C(=O)O` (centres undefined) yielded a T/C [20] of 100%, a Weight change [20] of 3 g and an inhibition at 1000 µM [1] of 36%. For the same molecule, the inhibition at 1000 µM [2] was 5%.

Work on `NC(CSc1cc(CC(N)C(=O)O)c(SCC(N)C(=O)O)c(O)c1O)C(=O)O` (centres undefined) yielded an inhibition at 1000 µM [1] of 56% and an inhibition at 1000 µM [2] of 44%.

In the case of `NC(CSc1cc(CC(N)C(=O)O)ccc1O)C(=O)O` (centres undefined), the inhibition at 1000 µM [1] is reported as 7% and the inhibition at 1000 µM [2] is reported as 5%.

In the case of `NC(CSc1cccc(O)c1O)C(=O)O` (centres undefined), the inhibition at 1000 µM [1] is reported as 20% and the inhibition at 1000 µM [2] is reported as 32%.

Molecule `Cl.Cl.NCCSc1cc(CCN)cc(O)c1O` has an inhibition at 100 µM [3] of 48%, a T/C [16] of 100% and a Weight change [16] of 1.1 g. It also gave an inhibition at 1000 µM [1] of 65%, an inhibition at 100 µM [4] of 73% and an inhibition at 1000 µM [2] of 83%. For the same molecule, the T/C [21] was 88% and the Weight change [21] was -2.1 g.

Molecule `NCCc1ccc(O)c(O)c1` [DOPAMINE] has an inhibition at 1000 µM [1] of 40% and an inhibition at 1000 µM [2] of 30%.

For `N[C@@H](Cc1ccc(O)c(O)c1)C(=O)O` [LEVODOPA], the inhibition at 1000 µM [1] was 24% and the inhibition at 1000 µM [2] was 6%.
